Laboratory results as given in publication PMC6702080 (Nature chemical biology, 2019).
Where two headings read alike, the source gives them in different places.

Key:
[1] = cited from earlier work
[2] = molecular target: T1, PCBP1 KH3 domain (Homo sapiens, UniProt Q15365); test: biochemical; settings: 200 nM labeled KH3
[3] = molecular target: BolA2–KH3 complex (Homo sapiens, UniProt Q15365); test: biochemical
[4] = molecular target: T2, PCBP1 KH3 domain (WT) (Homo sapiens, UniProt Q15365); settings: wild-type KH3, 100 μM 35S-GSH, +/- 100 μM FeSO4
Target sequence in this assay (Q15365 287-356 limits assumed): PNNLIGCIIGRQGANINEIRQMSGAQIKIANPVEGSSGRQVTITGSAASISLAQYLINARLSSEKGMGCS

[5] = molecular target: T1, PCBP1 KH3 domain; settings: 10 μM Fe(II) versus no iron
[6] = molecular target: T1, PCBP1 KH3 domain; settings: 100 μM 35S-GSH
[7] = molecular target: PCBP1–BolA2 complex (Homo sapiens, UniProt Q15365+Q9H3K6); test: Co-immunoprecipitation of PCBP1 with BolA2-Flag from HEK293 cell lysates; settings: 1 mM DTT as alternative reducing agent instead of 5 mM GSH in IP buffer
[8] = molecular target: T2, PCBP1 KH3 domain (WT); test: Fe; assay type: binding; settings: for Kd: read-out: KD of Fe(II) for wild-type KH3
Target sequence in this assay (Q15365 279-356 limits assumed): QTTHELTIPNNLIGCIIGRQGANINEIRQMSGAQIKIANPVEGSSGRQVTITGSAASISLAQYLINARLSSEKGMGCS

[9] = molecular target: PCBP1 KH3 domain C293S variant; test: Fe; assay type: binding, human; settings: read-out: KD of Fe(II) for C293S KH3
Method in brief: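 Fe(II) binding followed as the fall in apo-indicator absorbance (366 nm, shifting toward 325 nm on metal binding). KD from competition; means ± SD, n = 4 independent experiments.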

T1 sequence (Q15365 279-356 limits assumed): as above
Chain of PCBP1–BolA2 complex (Q15365 whole entry, the tested form may be a part): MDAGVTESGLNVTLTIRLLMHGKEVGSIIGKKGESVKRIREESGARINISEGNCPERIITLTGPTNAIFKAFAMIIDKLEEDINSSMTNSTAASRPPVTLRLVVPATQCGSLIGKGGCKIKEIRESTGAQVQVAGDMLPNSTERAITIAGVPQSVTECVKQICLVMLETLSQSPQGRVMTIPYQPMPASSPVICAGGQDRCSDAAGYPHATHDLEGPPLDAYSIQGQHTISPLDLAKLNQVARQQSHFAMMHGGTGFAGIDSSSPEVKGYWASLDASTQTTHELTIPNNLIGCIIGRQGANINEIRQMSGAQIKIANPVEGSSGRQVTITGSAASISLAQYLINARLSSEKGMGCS
Chain of PCBP1–BolA2 complex (Q9H3K6 whole entry, the tested form may be a part): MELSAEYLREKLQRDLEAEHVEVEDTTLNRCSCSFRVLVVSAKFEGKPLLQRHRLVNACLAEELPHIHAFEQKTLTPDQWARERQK
Chain of BolA2–KH3 complex (Q15365 279-356): as the sequence (Q15365 279-356 limits assumed) above
Chain of BolA2–KH3 complex (Q9H3K6 whole entry partner, the tested form may be a part): as the sequence (Q9H3K6 whole entry, the tested form may be a part) above

For `[Mn+2]` [manganese], the “fold lower affinity for GSH than Fe(II)” value [1] is listed as > 100 fold.

In the case of `N[C@@H](CCC(=O)N[C@@H](CS)C(=O)NCC(=O)O)C(=O)O` [GSH, glutathione], the Kd ([2]; KD of GSH for KH3, buffer containing 10 μM Fe(II) (FeSO4)) is reported as 80 ± 10 µM, the Kd ([2]; apparent KD of GSH for KH3, buffers without iron) is reported as 390 ± 50 µM and the Kd [3] is reported as 86 ± 25 µM. The “increase of GSH binding in the presence of Fe(II)” value [4] was 2 fold, the “fold higher affinity of GSH for KH3 with iron” value [5] was ~5 fold and the “GSH binding of wild-type KH3 relative to control IPs” value [6] was 5 fold.

With `O[C@@H](CS)[C@@H](O)CS` (racemic) [dithiothreitol] the “stabilization of PCBP1–BolA2 complexes” value [7] was “did not result in stabilization”.

With `O=S(=O)([O-])[O-].[Fe+2]` [Fe(II), FeSO4] the “fold increase of affinity of KH3 for Fe(II) by GSH” value ([8]; 5 mM GSH versus no GSH) was ~ 5 fold, the Kd ([8]; 0 mM GSH (absence of glutathione)) was 4.2 ± 0.7 µM and the Kd ([8]; 5 mM GSH) was 0.8 ± 0.1 µM. The Kd ([9]; 0 mM GSH) was 16.4 ± 2.7 µM and the Kd ([9]; 5 mM GSH) was 9.4 ± 1.3 µM.
